What is called AUC is the area under the concentration-time curve, a measure of exposure. A higher AUC goes with more exposure. The Cmax is the maximum level reached in the sampled fluid or tissue. The Tmax is the time at which the peak concentration occurs.

The values that follow come from article PMC11920041 (NPJ Parkinson's Disease, 2025).

For data set [1] the following is noted: administered in combination with carbidopa; cited from earlier work.
The format of data set [2] is in vivo. The note with it: human, plasma, oral, median [interquartile range]; for AUC: up to 3 h. An outline of the steps: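 Fasting ≥12 h after last meal, dosing from 9:00 a.m.; PD patients on oral levodopa, diagnosed by UK Brain Bank criteria; no concomitant magnesium oxide or prokinetics. Blood via indwelling catheter before and 15–180 min after dose; centrifuged 1000 g, 10 min, 4 °C; plasma stored −80 °C; HPLC-ECD. Cmax and Tmax taken from the curve; AUC to 3 h by linear trapezoidal rule.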

The test system of data set [3] is small intestinal bacterial overgrowth (SIBO). The note with it: eradication of SIBO in patients with PD; cited from earlier work.
For data set [4] the following is noted: cited from earlier work.
The conditions of data set [5]: concomitant use in patients with PD; cited from earlier work.
The test system of another data set is tyrDC. The note with it: cited from earlier work.
For data set [6] the following is noted: mice; cited from earlier work.
The next data set deals with AADC. The note with it: cited from earlier work.
Setting [7] is: female, female patients, n = 12.

Where two headings read alike, the source gives them in different places.

`N[C@@H](Cc1ccc(O)c(O)c1)C(=O)O` [levodopa]: the half-life entry in data set [1] is reported as “approximately 90 min”. Further, the AUC in data set [2] (setting [7]) was determined as 12.7 µM·h; in data set [2] (male, male patients, n = 9), 6.95 µM·h. Also, the Cmax in data set [2] (setting [7]) turned out to be 10.4 µM; in data set [2] (male, male patients, n = 9) it was 4.88 µM. For the same compound, the Tmax in data set [2] (low levodopa Cmax group (< 9 μmol/L), n = 11) is 45 min; in data set [2] (male, male patients, n = 9), 45 min.

As for `CO[C@H]1/C=C/O[C@@]2(C)Oc3c(C)c(O)c4c(O)c(c5c(nc6cc(C)ccn65)c4c3C2=O)NC(=O)/C(C)=C\C=C\[C@H](C)[C@H](O)[C@@H](C)[C@@H](O)[C@@H](C)[C@H](OC(C)=O)[C@@H]1C` [rifaximin], in data set [3], the “effect on motor fluctuations” value is given as “improves motor fluctuations”.

As for `[O]=[Mg]` [magnesium oxide], the “effect of concomitant use on bioavailability of levodopa” value in data set [4] is reported as “may reduce”.

As for `COc1ccc2nc([S@@+]([O-])Cc3ncc(C)c(OC)c3C)[nH]c2c1` [esomeprazole], in data set [5], the “effect on levels of carbidopa in the plasma” value is “without affecting” and the “effect on levels of levodopa in the plasma” value is “reduced”.

Take `N[C@@](CF)(Cc1ccc(O)cc1)C(=O)O` [AFMT, (S)-α-fluoromethyltyrosine]: in the data set with tyrDC, the “inhibition of tyrDC-mediated levodopa decarboxylation” value is “selective inhibitor”. Besides, the “effect of concomitant use on levodopa Cmax” value in data set [6] is “increased”. In addition, in the data set with AADC, the “effect on AADC” value is on record as “without affecting AADC”.
